Data as given in ChEMBL document CHEMBL1125920, “Synthesis and biological activity of 5-alkyl-1,7,8-trisubstituted-6-fluoroquinoline-3-carboxylic acids” (1991).
In brackets after ≈: the same amount, converted by molar mass.

Assays:
Streptococcus pneumoniae = assay: Antibacterial activity was determined against gram positive organism, Streptococcus pneumoniae (SV-1); type: functional
Method in brief: (§1)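 MIC by standard microtitration against a panel of 10 representative Gram-negative and Gram-positive organisms; values reported in µg/mL.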

Mus musculus [1] = assay: In vivo subcutaneous protective dose was determined in female charles river CD-1 mice infected with Escherichia coli (vogel); type: functional; conditions: sc, read-out: PD50
Method in brief: (§2)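 Acute lethal systemic infection model in mice; drug given by subcutaneous injection; potency read out as median protective dose (PD50), in mg/kg.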

[2] = MIC ratio measured as the mean MICs of gram-negative bacteria; type: functional
Method in brief: (§3)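 Geometric mean of the MICs (µg/mL) over the Gram-negative or the Gram-positive strains of the 10-organism microtitration panel, calculated separately for each class.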

Mus musculus [3] = assay: In vivo oral protective dose was determined in female charles river CD-1 mice infected with Escherichia coli (vogel); type: functional; conditions: Mus musculus, po; read-out: PD50
Method in brief: (§4)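 Acute lethal systemic infection model in mice; drug given orally by gavage; potency read out as median protective dose (PD50), in mg/kg.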

Klebsiella pneumoniae = assay: Antibacterial activity was determined against gram negative organism, K. pneumoniae (MGH-2); type: functional; method in brief: as §1
Escherichia coli = assay: Antibacterial activity was determined against gram negative organism, E. coli(vogel); type: functional; method in brief: as §1
[4] = MIC ratio measured as the mean MICs of gram-positive bacteria; type: functional; method in brief: as §3
Staphylococcus aureus [5] = assay: Antibacterial activity was determined against gram positive organism, Staphylococcus aureus (UC76); type: functional; method in brief: as §1
Enterococcus faecalis = assay: Antibacterial activity was determined against gram positive organism, Streptococcus faecalis (MGH-2); type: functional; method in brief: as §1
Enterobacter cloacae = assay: Antibacterial activity against gram negative organism, […] (MA2646); type: functional
Bacteria = assay: Antibacterial activity was determined against gram negative organism, Providencia rettgeri. (M1771); type: functional; method in brief: as §1
Staphylococcus aureus [6] = assay: Antibacterial activity was determined against gram positive organism, Staphylococcus aureus (H228); type: functional; method in brief: as §1
Mus musculus [7] = assay: In vivo oral protective dose was determined in female charles river CD-1 mice infected with Streptococcus pneumoniae; type: functional; conditions: read-out: PD50; method in brief: as §4
[8] = target: DNA gyrase (Escherichia coli) (UniProt P0AES6+P0AES4)
Pseudomonas aeruginosa = assay: Antibacterial activity was determined against gram negative organism, Pseudomonas aeruginosa (UI-18); type: functional; method in brief: as §1
Streptococcus pyogenes = assay: Antibacterial activity was determined against gram positive organism, Streptococcus pyogenes (C203); type: functional; method in brief: as §1
Mus musculus [9] = assay: In vivo subcutaneous protective dose was determined in female charles river CD-1 mice infected with Streptococcus pneumoniae; type: functional; conditions: sc, read-out: PD50; method in brief: as §2

SMILES	MIC (Streptococcus pneumoniae) [µg/mL]	ED50 (Mus musculus [1]) [mg/kg]	Ratio [2]	ED50 (Mus musculus [3]) [mg/kg]	MIC (Klebsiella pneumoniae) [µg/mL]	MIC (Escherichia coli) [µg/mL]	Ratio [4]	MIC (Staphylococcus aureus [5]) [µg/mL]	MIC (Enterococcus faecalis) [µg/mL]	MIC (Enterobacter cloacae) [µg/mL]	MIC (Bacteria) [µg/mL]	MIC (Staphylococcus aureus [6]) [µg/mL]	ED50 (Mus musculus [7]) [mg/kg]	DNA cleavage [8] [µg/mL]	MIC (Pseudomonas aeruginosa) [µg/mL]	MIC (Streptococcus pyogenes) [µg/mL]	ED50 (Mus musculus [9]) [mg/kg]
Cc1c(F)c(N2CCNCC2)cc2c1c(=O)c(C(=O)O)cn2C1CC1	0.05 (≈ 0.145 µM)	0.4	0.044	1.5	0.05 (≈ 0.145 µM)	0.013 (≈ 0.0376 µM)	0.057	0.025 (≈ 0.0724 µM)	0.05 (≈ 0.145 µM)	0.013 (≈ 0.0376 µM)	0.1 (≈ 0.29 µM)	0.1 (≈ 0.29 µM)	100	0.3	0.2 (≈ 0.579 µM)	0.1 (≈ 0.29 µM)	21
Cc1c(F)c(N2CCNC(C)C2)c(F)c2c1c(=O)c(C(=O)O)cn2C1CC1 (stereo unspecified)	0.025 (≈ 0.0662 µM)	0.4	0.066	0.75	0.05 (≈ 0.132 µM)	0.025 (≈ 0.0662 µM)	0.033	0.013 (≈ 0.0344 µM)	0.1 (≈ 0.265 µM)	0.025 (≈ 0.0662 µM)	0.1 (≈ 0.265 µM)	0.025 (≈ 0.0662 µM)	12	3	0.4 (≈ 1.06 µM)	0.05 (≈ 0.132 µM)	11
CCNCC1CCN(c2c(F)c(C)c3c(=O)c(C(=O)O)cn(C4CC4)c3c2F)C1 (stereo unspecified)	0.003 (≈ 0.0074 µM)	3	0.15	14	0.1 (≈ 0.247 µM)	0.05 (≈ 0.123 µM)	0.0071	0.003 (≈ 0.0074 µM)	0.025 (≈ 0.0617 µM)	0.1 (≈ 0.247 µM)	0.2 (≈ 0.493 µM)	0.013 (≈ 0.0321 µM)	2.8	3	0.8 (≈ 1.97 µM)	0.006 (≈ 0.0148 µM)	1.6
O=C(O)c1cn(C2CC2)c2cc(N3CCNCC3)c(F)cc2c1=O [CIPROFLOXACIN]		0.25		1				0.2 (≈ 0.604 µM)	0.8 (≈ 2.41 µM)		0.05 (≈ 0.151 µM)		100		0.4 (≈ 1.21 µM)	0.8 (≈ 2.41 µM)	19
CCn1cc(C(=O)O)c(=O)c2c(C)c(F)c(N3CCNCC3)c(F)c21	6.3 (≈ 17.9 µM)		0.2		0.2 (≈ 0.569 µM)	0.05 (≈ 0.142 µM)	2.08	0.2 (≈ 0.569 µM)	3.1 (≈ 8.82 µM)	0.05 (≈ 0.142 µM)	0.4 (≈ 1.14 µM)	0.8 (≈ 2.28 µM)		7.5	1.6 (≈ 4.55 µM)	12.5 (≈ 35.6 µM)	
CCn1cc(C(=O)O)c(=O)c2c(C)c(F)c(N3CCC(N)C3)cc21 (stereo unspecified)	1.6 (≈ 4.8 µM)		0.69		0.8 (≈ 2.4 µM)	0.2 (≈ 0.6 µM)	1.38	0.4 (≈ 1.2 µM)	1.6 (≈ 4.8 µM)	0.2 (≈ 0.6 µM)	1.6 (≈ 4.8 µM)	1.6 (≈ 4.8 µM)		6.3	3.1 (≈ 9.3 µM)	3.1 (≈ 9.3 µM)	
CCn1cc(C(=O)O)c(=O)c2c(C)c(F)c(N3CCC(N)C3)c(F)c21 (stereo unspecified)	1.6 (≈ 4.55 µM)		0.2		0.2 (≈ 0.569 µM)	0.05 (≈ 0.142 µM)	0.69	0.1 (≈ 0.285 µM)	0.8 (≈ 2.28 µM)	0.05 (≈ 0.142 µM)	0.4 (≈ 1.14 µM)	0.4 (≈ 1.14 µM)		3	1.6 (≈ 4.55 µM)	3.1 (≈ 8.82 µM)	
Cc1c(F)c(N2CCC(C)(CN)C2)cc2c1c(=O)c(C(=O)O)cn2C1CC1 (stereo unspecified)	0.006 (≈ 0.0161 µM)		0.35		0.4 (≈ 1.07 µM)	0.1 (≈ 0.268 µM)	0.016	0.006 (≈ 0.0161 µM)	0.1 (≈ 0.268 µM)	0.1 (≈ 0.268 µM)	0.8 (≈ 2.14 µM)	0.025 (≈ 0.0669 µM)		0.75	1.6 (≈ 4.28 µM)	0.013 (≈ 0.0348 µM)	
Cc1c(F)c(N2CCNC(C)C2)cc2c1c(=O)c(C(=O)O)cn2-c1ccc(F)cc1F (stereo unspecified)	0.05 (≈ 0.116 µM)		0.4		0.4 (≈ 0.927 µM)	0.1 (≈ 0.232 µM)	0.087	0.025 (≈ 0.0579 µM)	0.4 (≈ 0.927 µM)	0.2 (≈ 0.464 µM)	0.8 (≈ 1.85 µM)	0.1 (≈ 0.232 µM)		1.75	1.6 (≈ 3.71 µM)	0.1 (≈ 0.232 µM)	
CCn1cc(C(=O)O)c(=O)c2c(C)c(F)c(N3CCNCC3)cc21	3.1 (≈ 9.3 µM)		0.35		0.4 (≈ 1.2 µM)	0.1 (≈ 0.3 µM)	2.08	0.4 (≈ 1.2 µM)	1.6 (≈ 4.8 µM)	0.2 (≈ 0.6 µM)	0.4 (≈ 1.2 µM)	3.1 (≈ 9.3 µM)		3	1.6 (≈ 4.8 µM)	6.3 (≈ 18.9 µM)	
CCNCC1CCN(c2cc3c(c(C)c2F)c(=O)c(C(=O)O)cn3CC)C1 (stereo unspecified)	0.8 (≈ 2.13 µM)		6.28		6.3 (≈ 16.8 µM)	1.6 (≈ 4.26 µM)	1.06	0.4 (≈ 1.07 µM)	1.6 (≈ 4.26 µM)	3.1 (≈ 8.26 µM)	12.5 (≈ 33.3 µM)	1.6 (≈ 4.26 µM)		3	25 (≈ 66.6 µM)	1.6 (≈ 4.26 µM)	
